Laboratory results taken from ChEMBL document CHEMBL1124270, “Quinolone antibacterial agents. Synthesis and structure-activity relationships of 8-substituted quinoline-3-carboxylic acids and 1,8-naphthyridine-3-carboxylic acids” (1988).
Values after ≈ are worked out from the molar mass of the structure shown.

Columns and labels:
Type in all cases: functional
Staphylococcus aureus [1] = assay: Minimum inhibitory concentration against Staphylococcus aureus UC-76 in vitro.
Streptococcus pneumoniae [2] = assay: In vivo potency against Streptococcus pneumoniae using mouse protection assay following p.o. administration.; conditions: po, read-out: PD50
Bacteria = assay: (§1) Minimum inhibitory concentration against Streptococcus pyogenes C203 in vitro.
Pseudomonas aeruginosa = assay: Minimum inhibitory concentration against Pseudomonas aeruginosa UI-18 in vitro.
Escherichia coli [3] = assay: Minimum inhibitory concentration against Escherichia coli H560 in vitro.
Staphylococcus aureus [4] = assay: Minimum inhibitory concentration against Staphylococcus aureus H228 in vitro.
Enterobacter cloacae = assay: Minimum inhibitory concentration against Enterobacter cloacae HA 2646 in vitro.
Escherichia coli [5] = assay: Minimum concentration needed to produce linear DNA at an intensity relative to oxolinic at 10 ug/mL in Escherichia coli H560 in vitro.
Summary of the method: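 DNA gyrase cleavage test, run as previously described: end point is the lowest drug level (µg/mL) that yields linear DNA at a band intensity matching oxolinic acid at 10 µg/mL. Values come from duplicate or triplicate experiments and are stated as accurate to ±50%.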

Providencia rettgeri = assay: Minimum inhibitory concentration against Providencia rettgeri H1771 in vitro.
Mus musculus [6] = assay: In vivo potency against Escherichia coli vogel using mouse protection assay when given perorally; conditions: po, read-out: PD50
Staphylococcus aureus [7] = assay: In vivo potency against Staphylococcus aureus using mouse protection assay following s.c. administration.; conditions: sc, read-out: PD50
Enterococcus faecalis = assay: Minimum inhibitory concentration against Streptococcus faecalis MGH-2 in vitro.
Escherichia coli [8] = assay: Minimum inhibitory concentration against Escherichia coli vogel in vitro.
Mus musculus [9] = assay: In vivo potency against Escherichia coli vogel using mouse protection assay when given subcutaneously; conditions: sc, read-out: PD50
Streptococcus pneumoniae [10] = assay: Minimum inhibitory concentration against Streptococcus pneumoniae SV-1 in vitro.
Streptococcus pneumoniae [11] = assay: In vivo potency against Streptococcus pneumoniae using mouse protection assay following s.c. administration.; conditions: sc, read-out: PD50
Klebsiella pneumoniae = assay: Minimum inhibitory concentration against Klebsiella pneumoniae MGH-2 in vitro.
Staphylococcus aureus [12] = assay: In vivo potency against Staphylococcus aureus using mouse protection assay following p.o. administration.; conditions: po, read-out: PD50
Mus musculus [13] = assay: In vivo potency against Streptococcus pneumoniae using mouse protection assay when given orally; conditions: po, read-out: PD50
Streptococcus pyogenes = assay: as §1
Mus musculus [14] = assay: In vivo potency against Staphylococcus aureus using mouse protection assay when given orally; conditions: po, read-out: PD50

Work on `CNCC1CCN(c2nc3c(cc2F)c(=O)c(C(=O)O)cn3C2CC2)C1` (stereo not drawn) yielded an MIC (Staphylococcus aureus [1]) of 0.025 µg/mL (≈ 0.0694 µM), an ED50 (Streptococcus pneumoniae [2]) of 27 mg/kg and an MIC (Bacteria) of 0.05 µg/mL (≈ 0.139 µM). It also gave an MIC (Pseudomonas aeruginosa) of 0.8 µg/mL (≈ 2.22 µM), an MIC (Escherichia coli [3]) of 0.05 µg/mL (≈ 0.139 µM) and an MIC (Staphylococcus aureus [4]) of 0.2 µg/mL (≈ 0.555 µM). It also gave an MIC (Enterobacter cloacae) of 0.2 µg/mL (≈ 0.555 µM), a DNA cleavage conc (gyrase) (Escherichia coli [5]) of 1 µg/mL and an MIC (Providencia rettgeri) of 0.4 µg/mL (≈ 1.11 µM). For the same compound, the ED50 (Mus musculus [6]) was 3 mg/kg, the ED50 (Staphylococcus aureus [7]) was 1 mg/kg and the MIC (Enterococcus faecalis) was 0.2 µg/mL (≈ 0.555 µM). For the same compound, the MIC (Escherichia coli [8]) was 0.1 µg/mL (≈ 0.277 µM), the ED50 (Mus musculus [9]) was 1 mg/kg and the MIC (Streptococcus pneumoniae [10]) was 0.025 µg/mL (≈ 0.0694 µM). The ED50 (Streptococcus pneumoniae [11]) was 11 mg/kg, the MIC (Klebsiella pneumoniae) was 0.2 µg/mL (≈ 0.555 µM) and the ED50 (Staphylococcus aureus [12]) was 3 mg/kg.

Work on `NCC1CCN(c2nc3c(cc2F)c(=O)c(C(=O)O)cn3C2CC2)C1` (stereo not drawn) yielded an MIC (Staphylococcus aureus [1]) of 0.006 µg/mL (≈ 0.0173 µM), an ED50 (Mus musculus [13]) of 100 mg/kg and an MIC (Streptococcus pyogenes) of 0.025 µg/mL (≈ 0.0722 µM). For the same compound, the MIC (Pseudomonas aeruginosa) was 0.2 µg/mL (≈ 0.577 µM), the MIC (Escherichia coli [3]) was 0.025 µg/mL (≈ 0.0722 µM) and the MIC (Staphylococcus aureus [4]) was 0.2 µg/mL (≈ 0.577 µM). The MIC (Enterobacter cloacae) was 0.1 µg/mL (≈ 0.289 µM), the DNA cleavage conc (gyrase) (Escherichia coli [5]) was 0.5 µg/mL and the MIC (Providencia rettgeri) was 0.4 µg/mL (≈ 1.15 µM). For the same compound, the ED50 (Mus musculus [6]) was 17 mg/kg, the MIC (Enterococcus faecalis) was 0.025 µg/mL (≈ 0.0722 µM) and the MIC (Escherichia coli [8]) was 0.1 µg/mL (≈ 0.289 µM). For the same compound, the MIC (Streptococcus pneumoniae [10]) was 0.1 µg/mL (≈ 0.289 µM), the ED50 (Mus musculus [14]) was 55 mg/kg and the MIC (Klebsiella pneumoniae) was 0.1 µg/mL (≈ 0.289 µM).

For `CNCC1CCN(c2c(F)cc3c(=O)c(C(=O)O)cn(C4CC4)c3c2F)C1` (stereo not drawn), the MIC (Staphylococcus aureus [1]) was 0.013 µg/mL (≈ 0.0344 µM), the ED50 (Mus musculus [13]) was 2 mg/kg and the MIC (Streptococcus pyogenes) was 0.006 µg/mL (≈ 0.0159 µM). For the same compound, the MIC (Pseudomonas aeruginosa) was 0.2 µg/mL (≈ 0.53 µM), the MIC (Escherichia coli [3]) was 0.006 µg/mL (≈ 0.0159 µM) and the MIC (Staphylococcus aureus [4]) was 0.025 µg/mL (≈ 0.0662 µM). The MIC (Enterobacter cloacae) was 0.025 µg/mL (≈ 0.0662 µM), the DNA cleavage conc (gyrase) (Escherichia coli [5]) was 0.25 µg/mL and the MIC (Providencia rettgeri) was 0.2 µg/mL (≈ 0.53 µM). For the same compound, the ED50 (Mus musculus [6]) was 2 mg/kg, the MIC (Enterococcus faecalis) was 0.013 µg/mL (≈ 0.0344 µM) and the MIC (Escherichia coli [8]) was 0.05 µg/mL (≈ 0.132 µM). The MIC (Streptococcus pneumoniae [10]) was 0.006 µg/mL (≈ 0.0159 µM), the ED50 (Mus musculus [14]) was 22 mg/kg and the MIC (Klebsiella pneumoniae) was 0.05 µg/mL (≈ 0.132 µM).
